GalR3 antag: GalR3 antagonists in HEK293 cells, primary screen, cell-based, fluorescence readout; AID 651719, 2012; inhibition, % at 3 µM; Galanin receptor type 3 (Homo sapiens), O60755; actives 0.44% (n = 360,000); HEK293 GalR3-CNG cAMP membrane potential fluorescence; galR3 body fused to GalR1 C-terminus;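 active = inhibition above the screen-wide average plus 3 SD, cut at about 13% in these data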;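 note: forskolin and galanin both at EC90 stimulate the cells; cAMP rise reported by CNG channel membrane potential dye signal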
Target sequence (O60755 1-299 limits assumed): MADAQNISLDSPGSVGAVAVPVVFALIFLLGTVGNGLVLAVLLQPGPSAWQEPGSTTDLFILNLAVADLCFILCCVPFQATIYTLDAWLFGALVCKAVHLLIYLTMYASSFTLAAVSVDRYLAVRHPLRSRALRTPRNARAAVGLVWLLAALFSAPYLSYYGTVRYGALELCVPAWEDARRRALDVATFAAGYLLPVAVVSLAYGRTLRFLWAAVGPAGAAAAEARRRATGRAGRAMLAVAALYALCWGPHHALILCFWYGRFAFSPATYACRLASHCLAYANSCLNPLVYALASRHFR
NR2E3 ag-1: inhibitors of NR2E3-RetCOR corepressor binding, primary screen, NR2E3 agonist project, biochemical, TR-FRET, GST-NR2E3, biotin-RetCOR | actives 0.12% (n = 320,000) | inhibition of corepressor binding, % at 4.78 µM | 1536-well;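 active = percent inhibition above the cutoff of mean plus 3 SD of all tested compounds, set per screening campaign, cut at about 20% in these data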
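Test system – NR2E3–RetCOR corepressor complex · Quantity – NR2E3 fusion 1.35 nM · Buffer or medium – Tris pH 7.5 · Incubation – Compound–protein incubation for 5 h at 4 °C · Technique – TR-FRET, Eu(K)-anti-GST donor, streptavidin-D2 acceptor, ex 340, em 617/671 nm · Evaluation – percent inhibition of 671/617 nm emission ratio versus biotin and DMSO controls · Plate – 1536-well format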
CHT allo act: CHT positive allosteric modulators, primary screen, cell-based, membrane potential dye, choline EC20 | actives 0.49% (n = 310,000) | B-score at 10 µM | AID 488977, 2010 | CHT-expressing cells; active compounds read high; LV-AA mutant CHT in HEK293 cells | High affinity choline transporter 1 (Homo sapiens), Q9GZV3;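 active = initial fluorescence not abnormally high and integrated response B-score, plate-corrected, over 3 SD above library mean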
NR2E3 ag-2: NR2E3 agonists in two-hybrid cells, primary screen, cell-based, luminescence, CHO-S, Gal4-NCOR/VP16-NR2E3; AID 602229, 2012; inhibition of corepressor binding, % at 3.98 µM; luciferase; actives 0.35% (n = 360,000); Photoreceptor-specific nuclear receptor (Homo sapiens), Q9Y5X4;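 active = inhibition above the mean of all tested compounds plus 3 SD, cut at about 70% in these data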;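 note: higher means lower luciferase signal from less NR2E3 corepressor binding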
CHT block: inhibitors of human choline transporter CHT | High affinity choline transporter 1 (Homo sapiens), Q9GZV3 | CHT-expressing cells, membrane potential dye, choline response; active compounds read low | B-score at 10 µM | actives 0.86% (n = 310,000);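 active = B-score over 3 SD under the library average, and starting fluorescence ratio not unusually high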;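 note: choline stimulus applied at its EC90 after an EC20 pre-addition; B-score computed on integrated fluorescence ratio after choline addition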
NR2F2 inh: NR2F2 transcriptional activity inhibitors, primary screen, cell-based, luciferase reporter, HEK293T, luminescence; COUP transcription factor 2 (Homo sapiens), P24468; HEK293T NGFI-A luciferase reporter; inhibition, % at 8.6 µM; actives 0.7% (n = 370,000); AID 686940, 2013;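 active = inhibition above a per-plate cutoff, mean inhibition of test wells between control levels plus 3 SD, cut at about 38% in these data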;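 note: cells cotransfected with COUP-TFII expression vector driving the NGFI-A reporter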
Target sequence (P24468 whole entry, looked up): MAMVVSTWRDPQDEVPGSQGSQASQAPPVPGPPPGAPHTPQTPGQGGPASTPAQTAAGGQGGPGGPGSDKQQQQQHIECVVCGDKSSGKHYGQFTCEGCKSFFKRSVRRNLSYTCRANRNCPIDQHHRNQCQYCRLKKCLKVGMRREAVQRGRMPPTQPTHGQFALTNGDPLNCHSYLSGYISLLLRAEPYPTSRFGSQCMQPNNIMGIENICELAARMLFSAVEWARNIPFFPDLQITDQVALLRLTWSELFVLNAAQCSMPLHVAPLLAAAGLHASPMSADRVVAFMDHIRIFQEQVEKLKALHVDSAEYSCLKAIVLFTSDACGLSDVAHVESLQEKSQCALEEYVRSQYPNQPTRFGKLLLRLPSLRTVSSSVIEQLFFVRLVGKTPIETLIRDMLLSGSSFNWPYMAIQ
CHT block conf: CHT inhibitors, confirmation, cell-based, membrane potential dye, duplicate; shares compounds with CHT block; CHT-expressing cells, choline membrane potential dye; LV-to-AA substituted CHT, HEK293 cells; CHT activity remaining % of control (active compounds read low), % at 10 µM; actives 70% (n = 2,400); AID 493221, 2011;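 active = choline transporter activity left, mean of duplicates at 10 µM, below buffer-only control mean minus 3 SD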;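 note: depolarization triggered by choline at its EC90 following an EC20 pre-addition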
HEK293 CHT ctr: membrane potential effects in parental HEK293, counter-screen for CHT inhibitor project, cell-based, membrane potential dye | shares compounds with CHT block | choline response; active = decrease or increase beyond buffer ±3SD | AID 493222, 2011 | actives 4% (n = 2,400) | membrane potential ratio readout (active if shifted either direction beyond buffer ±3SD; no single direction) at 10 µM;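 note: parental cells lack the transporter so any hit is non-specific; ratio is peak minus trough fluorescence over baseline after EC90 choline challenge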
A number is an active result; - = inactive; . = no result shown. Shown are actives, neighbours in structure and some others; about 2.3% of the full set was active somewhere.

SMILES	GalR3 antag	NR2E3 ag-1	CHT allo act	NR2E3 ag-2	CHT block	NR2F2 inh	CHT block conf	HEK293 CHT ctr
COc1cc(/C=N/NC(=O)C(=O)N2CCCCCC2)ccc1O	-	-	-	-	-	-	.	.
Cc1[nH]n2c(=O)cc(C(C)C)nc2c1-c1ccccc1	-	-	-	-	-5.2	-	-	-
C[C@@H]1[C@@H](O)C[C@@]2(C[C@H](O)c3cc(Cl)ccc3O2)O[C@H]1c1ccccc1Cl	.	.	.	.	.	-	.	.
CC(C)(C)c1nc2cc(Cl)c([N+](=O)[O-])cc2o1	-	-	-	-	-14.2	-	-	-
CCCNS(=O)(=O)c1cccc(C(=O)NC2CCCc3ccccc32)c1 (stereo not given)	-	-	-	-	-12	-	20%	-
Cc1ccc(C(=O)Nc2ccc(Cc3ccncc3)cc2)cc1[N+](=O)[O-]	-	-	-	-	-5.6	-	-	-
CCOC(=O)c1cccc(NC(=O)CSc2nnc(C)n2Cc2ccccc2)c1	-	-	-	-	-6.9	-	66%	-
CCOC(=O)c1cccc(NC(=O)CCS(=O)(=O)c2cccc3nsnc23)c1	-	-	-	-	-8.26	-	35.9%	-
Cc1ccccc1CS(=O)(=O)Cc1ccc(C(=O)Nc2c(C)cccc2C)o1	.	.	.	.	.	-	.	.
CC1CCC(NC(=O)CCn2ccc3cc(S(=O)(=O)N4CCCC4)ccc32)CC1 (stereo not given)	-	-	-	-	-6.3	-	39%	-
O=C(Nc1cc(S(=O)(=O)N2CCCCC2)ccc1O)c1ccccc1NS(=O)(=O)c1ccc(F)cc1	-	-	-	-	-5.4	-	27%	-
CCOC(=O)C1CCN(C(=O)COc2ccc(Br)cc2Br)CC1	-	-	-	-	-	-	.	.
CC(C)c1ccc(/C=C/C(=O)NC(=S)NN2CCOCC2)cc1	-	.	-	-	-	-	.	.
O=C(NCc1ccccc1)OCCCN1C(=O)CCC12CCCCC2	.	.	.	.	.	-	.	.
Cc1nnc(C)n1/N=C/c1cc(Br)cc(Br)c1O	-	-	-	-	-6.8	-	34%	-
Cc1cc(C(=O)O[C@@H]2CCC[C@]3(C(=O)N(Cc4ccccc4)c4ccccc43)[C@H]2NC(=O)CCc2ccccc2)no1	.	.	.	.	.	-	.	.
CCCc1cc(C(=O)Cc2ccc(F)cc2)c(O)cc1O	-	-	-	-	-6.51	-	61.6%	-
Fc1ccc(Nc2nnc(C(F)(F)F)s2)cc1Cl	-	-	-	-	-5.2	-	50.7%	-
COC(=O)C1CCN(C(=O)CN2CCC(C(=O)c3ccc(C)cc3)CC2)CC1	.	.	.	.	.	-	.	.
CCCC1CCC2(CCCN2CCOC(=S)Nc2ccccc2)CC1 (stereo not given)	.	.	.	.	.	-	.	.
COc1ccc(CC2(CO)CCN(Cc3cccnc3)CC2)cc1	-	-	-	-	-	-	.	.
Fc1ccccc1NC(=S)NNc1ncc(C(F)(F)F)cc1Cl	-	-	-	-	-8.13	-	60.2%	-
COc1ccc(/C=C/S(=O)(=O)NCCc2ccccc2)c(CNC(=O)OC(C)(C)C)c1	.	.	.	.	.	-	.	.
COc1ccccc1N1CCN(S(=O)(=O)c2ccc3c(c2)CCC(=O)N3)CC1	.	.	.	.	.	-	.	.
COCCNC(=S)N1CCN(c2nc(-c3ccc(Cl)cc3)cs2)CC1	-	-	-	-	-7.48	-	-	-
SMILES	GalR3 antag	NR2E3 ag-1	CHT allo act	NR2E3 ag-2	CHT block	NR2F2 inh	CHT block conf	HEK293 CHT ctr
CCOC(=O)C1CCN(C(=O)C(C)(C)NC(=O)Nc2ccc3c(c2)CCC3)CC1	.	.	.	.	.	-	.	.
O=C(Nc1ccccc1OC(F)F)c1cccc(S(=O)(=O)N2CCCC2)c1	-	-	-	-	-5.1	-	56%	-
Cc1c(/C=N/Nc2ccc(C(=O)O)cc2)c2ccccc2n1C	-	-	-	-	-	-	.	.
Cc1ccc(C#CC[N+]2(C)CCCCC2)cc1	-	-	-	-	-6	-	43%	-
CCCNC(=O)C[C@H]1CC[C@H]2[C@@H](COc3ccc(NC(=O)c4cncs4)cc3C(=O)N2C)O1	.	.	.	.	.	-	.	.
CN(C)c1ccc(-c2nnn(CC(=O)N3c4ccccc4CCc4ccccc43)n2)cc1	-	-	-	-	-7.21	-	-	-
CCn1nc(C)cc1-c1nnc(Sc2ncc([N+](=O)[O-])s2)n1C	-	-	-	-	-6.02	-	44.8%	-
O=C(CSc1nnc(-c2ccccn2)n1Cc1ccco1)Nc1ccc(Oc2ccccc2)cc1	.	.	.	.	.	-	.	.
CC1=NN(C(=O)c2ccc(Cn3nc(C)c(Br)c3C)cc2)C(O)(C(F)(F)F)C1 (stereo not given)	-	-	-	-	-8.15	-	25.9%	-
O=C(C1CCCN(c2ncnc3c2nc2n3CCCCC2)C1)N1CCN(c2ccccc2F)CC1 (stereo not given)	-	-	-	-	-8.9	-	-10.6%	-
CCCNC(=O)c1n[nH]c(=O)c2ccccc12	-	-	-	-	-	-	.	.
CC(=O)Nc1ccc(S(=O)(=O)NCC2CCC(C(=O)N3CCCCC3)CC2)cc1 (stereo not given)	-	-	-	-	-	-	.	.
CCCn1c2ccccc2c2cnn(CC(=O)NCCN(CC)CC)c(=O)c21	-	-	-	-	-9.14	-	-3.9%	-
O=C(CN1CCC(c2nc3ccccc3s2)CC1)N1CCCCC1	-	-	-	-	-	-	.	.
O=C(CCCN1C(=O)/C(=C/c2ccco2)SC1=S)Nc1ccccc1C(=O)O	-	-	-	-	-	-	.	.
O=[N+]([O-])c1ccc(OCCCN2CCC(C(O)(c3ccccc3)c3ccccc3)CC2)c(Cl)c1	.	.	.	.	.	-	.	.
Cc1oc(-c2ccc(Cl)cc2)nc1CN1CCC(C(=O)NCCCN2CCOCC2)CC1	-	-	-	-	-	-	.	.
Cc1nc(-c2ccc(S(=O)(=O)N3CCCN(CCc4ccccc4)CC3)s2)cs1	-	-	-	-	-5.36	-	-	-

Screens from PubChem.
